Reference: ChEMBL document CHEMBL1129475, “Water soluble inhibitors of topoisomerase I: quaternary salt derivatives of camptothecin” (J Med Chem, 1996)
≈ marks a conversion by molar mass, not a printed value.

Tests used:
Mus musculus [1] = test: Delay in tumor growth in drug treated animals compared to controls at a dose of 100(mg/kg); format: functional
Summary of the method: (§1)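 Tumor growth delay in nude mice with HT-29 xenografts, N=6. The dose from a single s.c. bolus in tumor-free mice was split into three s.c. portions given over one day. T/C = difference in days for tumors to reach 500% of initial volume, treated versus control.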

[2] = Solubility was measured in D2O using 1H NMR integration of the C-20 ethyl group against internal standard 1,4-dioxane; format: physicochemical
Summary of the method: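 Compound equilibrated ≥30 min in D2O containing 1,4-dioxane (0.015 M standardized solution) as internal standard, then filtered. 300-MHz ¹H spectrum; the C-18 methyl triplet at 0.8–0.9 ppm was integrated against the dioxane signal at 3.75 ppm.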

Mus musculus [3] = species: Mus musculus; test: Maximally tolerated dose that caused <=30% body weight loss in mice; format: functional
Summary of the method: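 Highest single s.c. bolus dose in tumor-free nude mice causing ≤30% body weight loss.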

SK-OV-3 = test: Human tumor cell cytotoxicity assay was performed using MTT (SK-OV3 cell line ); format: functional, cell-based
HT-29 = test: Human tumor cell cytotoxicity assay was performed using MTT (HT-29 cell line ); format: functional, cell-based
[4] = MDR ratio is defined as the quotient of SKVLB IC50/SKOV3 IC50; format: functional
Summary of the method: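 Ratio of SKVLB IC50 to SKOV3 IC50, each from the 96 h MTT cytotoxicity assay with a four-parameter logistic fit.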

SK-VLB = test: Human tumor cell cytotoxicity assay was performed using MTT (SKVLB cell line ); format: functional, cell-based
Mus musculus [5] = test: Efficacy against HT-29 human colon xenograft infected mice expressed as tumor growth ratio at dose 11 mg/Kg; format: functional
Summary of the method: (§2)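 Female nu/nu mice (18-24 g) bearing subcutaneous HT-29 flank tumours, N=6 per group. Dosed subcutaneously twice weekly for 5 weeks over a dose range that included the highest dose, which was set in naive mice. Caliper volume = length×width²/2. T/B = group mean tumour volume at end of treatment divided by initial mean volume.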

Mus musculus [6] = test: Compound was tested for number of deaths of the animals at a dose of 11 mg/Kg in mice; format: ADME, organism-based; details: in vivo
Summary of the method: (§3)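 Female nu/nu mice (18-24 g) carrying subcutaneous HT-29 flank tumors; N=6 per group. Compound given s.c. twice weekly for 5 weeks over a dose range including the highest dose found in naive mice. Caliper tumor volume = length×width²/2. T/B = tumor volume at end of treatment over initial volume. Body weight monitored; mean weight loss per group.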

Mus musculus [7] = test: Compound was tested for number of deaths of the animals at a dose of 10.5 mg/Kg in mice; format: ADME, organism-based; details: in vivo; summary of the method: as §3
Mus musculus [8] = test: Mean body weight loss for animals in all experimental conditions at dose 9.5 mg/Kg in HT-29 human colon xenograft infected mice; format: functional; summary of the method: as §3
Mus musculus [9] = test: Mean body weight loss for animals in all experimental conditions at dose 10.5 mg/Kg in HT-29 human colon xenograft infected mice; format: functional; summary of the method: as §3
Mus musculus [10] = test: Efficacy against HT-29 human colon xenograft infected mice expressed as tumor growth ratio at dose 10.5 mg/Kg; format: functional; summary of the method: as §3
Mus musculus [11] = test: Efficacy against HT-29 human colon xenograft infected mice expressed as tumor growth ratio at dose 9.5 mg/Kg; format: functional; summary of the method: as §3
Mus musculus [12] = test: Compound was tested for number of deaths of the animals at a dose of 9.5 mg/Kg in mice; format: ADME, organism-based; details: in vivo; summary of the method: as §3
Mus musculus [13] = test: Mean body weight loss for animals in all experimental conditions at dose 11 mg/Kg in HT-29 human colon xenograft infected mice; format: functional; summary of the method: as §3
Mus musculus [14] = test: Delay in tumor growth in drug treated animals compared to controls at a dose of 48(mg/kg); format: functional; summary of the method: as §1
Mus musculus [15] = test: Compound was tested for number of deaths of the animals at a dose of 7 mg/Kg in mice; format: ADME, organism-based; details: in vivo; summary of the method: as §3
Mus musculus [16] = test: Efficacy against HT-29 human colon xenograft infected mice expressed as tumor growth ratio at dose 7 mg/Kg; format: functional; summary of the method: as §2
Mus musculus [17] = test: Compound was tested for number of deaths of the animals at a dose of 9 mg/Kg in mice; format: ADME, organism-based; details: in vivo; summary of the method: as §3
Mus musculus [18] = test: Mean body weight loss for animals in all experimental conditions at dose 7 mg/Kg in HT-29 human colon xenograft infected mice; format: functional
Summary of the method: (§4)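 HT-29 subcutaneous xenografts in female nu/nu mice, N=6 per group. Subcutaneous dosing twice weekly for 5 weeks. Body weight was monitored and reported as mean percent loss per group. A loss of 30% or more was considered lethal.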

Mus musculus [19] = test: Compound was tested for number of deaths of the animals at a dose of 5 mg/Kg in mice; format: ADME, organism-based; details: in vivo; summary of the method: as §3
Mus musculus [20] = test: Efficacy against HT-29 human colon xenograft infected mice expressed as tumor growth ratio at dose 9 mg/Kg; format: functional; summary of the method: as §2
Mus musculus [21] = test: Mean body weight loss for animals in all experimental conditions at dose 5 mg/Kg in HT-29 human colon xenograft infected mice; format: functional; summary of the method: as §4
Mus musculus [22] = test: Efficacy against HT-29 human colon xenograft infected mice expressed as tumor growth ratio at dose 5 mg/Kg; format: functional; summary of the method: as §2
Mus musculus [23] = test: Delay in tumor growth in drug treated animals compared to controls at a dose of 54(mg/kg); format: functional
Mus musculus [24] = test: Mean body weight loss for animals in all experimental conditions at dose 9 mg/Kg in HT-29 human colon xenograft infected mice; format: functional; summary of the method: as §4
Mus musculus [25] = test: Compound was tested for number of deaths of the animals at a dose of 8 mg/Kg in mice; format: ADME, organism-based; details: in vivo; summary of the method: as §3
Mus musculus [26] = test: Efficacy against HT-29 human colon xenograft infected mice expressed as tumor growth ratio at dose 12 mg/Kg; format: functional; summary of the method: as §3
Mus musculus [27] = test: Efficacy against HT-29 human colon xenograft infected mice expressed as tumor growth ratio at dose 8 mg/Kg; format: functional; summary of the method: as §3
Mus musculus [28] = test: Compound was tested for number of deaths of the animals at a dose of 14 mg/Kg in mice; format: ADME, organism-based; details: in vivo; summary of the method: as §3
Mus musculus [29] = test: Mean body weight loss for animals in all experimental conditions at dose 12 mg/Kg in HT-29 human colon xenograft infected mice; format: functional; summary of the method: as §3
Mus musculus [30] = test: Mean body weight loss for animals in all experimental conditions at dose 14 mg/Kg in HT-29 human colon xenograft infected mice; format: functional; summary of the method: as §3
Mus musculus [31] = test: Delay in tumor growth in drug treated animals compared to controls at a dose of 80(mg/kg); format: functional; summary of the method: as §1
Mus musculus [32] = test: Compound was tested for number of deaths of the animals at a dose of 12 mg/Kg in mice; format: ADME, organism-based; details: in vivo; summary of the method: as §3
Mus musculus [33] = test: Mean body weight loss for animals in all experimental conditions at dose 8 mg/Kg in HT-29 human colon xenograft infected mice; format: functional; summary of the method: as §3
Mus musculus [34] = test: Efficacy against HT-29 human colon xenograft infected mice expressed as tumor growth ratio at dose 14 mg/Kg; format: functional; summary of the method: as §3

| SMILES | solubility [2] | MTD (Mus musculus [3]) | IC50 (SK-OV-3) | IC50 (HT-29) | Ratio [4] | IC50 (SK-VLB) | other results |
| --- | --- | --- | --- | --- | --- | --- | --- |
| CC[C@@]1(O)C(=O)OCc2c1cc1n(c2=O)Cc2c-1nc1cc3c(cc1c2C[n+]1cccc(CO)c1)OCO3 | > 4400 µg/mL | >100 mg/kg | 11 nM | 13 nM | 2 | 23 nM | T/C (Mus musculus [1]): 9 days |
| CC[C@@]1(O)C(=O)OCc2c1cc1n(c2=O)Cc2c-1nc1cc3c(cc1c2C[n+]1ccccn1)OCCO3 | 910 µg/mL |  | 69 nM |  | 1 | 94 nM |  |
| CC[C@@]1(O)C(=O)OCc2c1cc1n(c2=O)Cc2c-1nc1cc3c(cc1c2Cn1cc[n+](C)c1)OCO3 | > 3500 µg/mL | 100 mg/kg | 110 nM | 75 nM | 9 | 1000 nM | Efficacy (Mus musculus [5]): 2.85; T/C (Mus musculus [1]): 14 days; Deaths (Mus musculus [6]): 0; Deaths (Mus musculus [7]): 0; BW loss (Mus musculus [8]): 4%; BW loss (Mus musculus [9]): 12%; Efficacy (Mus musculus [10]): 3.84; Efficacy (Mus musculus [11]): 6.74; Deaths (Mus musculus [12]): 0; BW loss (Mus musculus [13]): 16% |
| CC[C@@]1(O)C(=O)OCc2c1cc1n(c2=O)Cc2c-1nc1cc3c(cc1c2C[n+]1ccncc1)OCO3 | 1400 µg/mL | 80 mg/kg | 6 nM | 46 nM | 4 | 23 nM | T/C (Mus musculus [14]): 11 days |
| CC[C@@]1(O)C(=O)OCc2c1cc1n(c2=O)Cc2c-1nc1cc3c(cc1c2C[n+]1ccccc1)OCO3 | > 4500 µg/mL | >100 mg/kg | 74 nM | 70 nM | 1 | 72 nM | T/C (Mus musculus [1]): 4 days |
| CC[C@@]1(O)C(=O)OCc2c1cc1n(c2=O)Cc2c-1nc1cc3c(cc1c2Cn1cc[n+](C)c1)OCCO3 | 1300 µg/mL |  |  |  |  |  |  |
| CC[C@@]1(O)C(=O)OCc2c1cc1n(c2=O)Cc2cc3c(CN(C)C)c(O)ccc3nc2-1 [TOPOTECAN] | 2100 µg/mL (≈ 4.98 mM) | 54 mg/kg |  |  |  |  | Efficacy (Mus musculus [5]): 2.9; Deaths (Mus musculus [15]): 0; Deaths (Mus musculus [6]): 0; Efficacy (Mus musculus [16]): 7; Deaths (Mus musculus [17]): 2; BW loss (Mus musculus [18]): 11%; Deaths (Mus musculus [19]): 0; Efficacy (Mus musculus [20]): 4.3; BW loss (Mus musculus [21]): 15%; Efficacy (Mus musculus [22]): 8.6; BW loss (Mus musculus [13]): 23%; T/C (Mus musculus [23]): 10 days; BW loss (Mus musculus [24]): 17% |
| CC[C@@]1(O)C(=O)OCc2c1cc1n(c2=O)Cc2c-1nc1cc3c(cc1c2C[n+]1ccccc1)OCCO3 | 1800 µg/mL |  | 85 nM | 84 nM | 1 | 84 nM |  |
| CC[C@@]1(O)C(=O)OCc2c1cc1n(c2=O)Cc2c-1nc1cc3c(cc1c2C[n+]1ccc(CO)cc1)OCCO3 | 1100 µg/mL |  |  |  |  |  |  |
| CC[C@@]1(O)C(=O)OCc2c1cc1n(c2=O)Cc2c-1nc1cc3c(cc1c2C[n+]1cccc(CO)c1)OCCO3 | 1200 µg/mL |  |  |  |  |  |  |
| COc1cccc2c1C(=O)c1c(O)c3c(c(O)c1C2=O)C[C@@](O)(C(=O)CO)C[C@@H]3O[C@H]1C[C@H](N)[C@H](O)[C@H](C)O1 [DOXORUBICIN] | > 2000 µg/mL |  |  |  | 160 |  |  |
| CC[C@@]1(O)C(=O)OCc2c1cc1n(c2=O)Cc2c-1nc1cc3c(cc1c2C[n+]1ccncc1)OCCO3 | 1400 µg/mL | 100 mg/kg | 11 nM | 16 nM | 80 | 870 nM | Deaths (Mus musculus [25]): 0; Efficacy (Mus musculus [26]): 0.7; Efficacy (Mus musculus [27]): 2.1; Deaths (Mus musculus [28]): 0; BW loss (Mus musculus [29]): 27%; BW loss (Mus musculus [30]): 13%; T/C (Mus musculus [31]): 14 days; Deaths (Mus musculus [32]): 0; BW loss (Mus musculus [33]): 21%; Efficacy (Mus musculus [34]): 0.32 |
| CC[C@@]1(O)C(=O)OCc2c1cc1n(c2=O)Cc2c-1nc1cc3c(cc1c2Cn1ccnc1)OCO3 | < 500 µg/mL |  |  |  |  |  |  |
| CC[C@@]1(O)C(=O)OCc2c1cc1n(c2=O)Cc2c-1nc1cc3c(cc1c2Cn1ccnc1)OCCO3 | < 500 µg/mL |  |  |  |  |  |  |
| CC[C@@]1(O)C(=O)OCc2c1cc1n(c2=O)Cc2c-1nc1cc3c(cc1c2C[n+]1ccccn1)OCO3 | > 3100 µg/mL |  | 83 nM |  | 2 | 130 nM |  |
